# Measured values gathered from unrelated publications.
# Each line is one published result; the experiments were not run side by side.
# Target: Mitogen-activated protein kinase kinase kinase 2 (MAP3K2, Homo sapiens, UniProt Q9Y2U5)
# One construct used (Q9Y2U5 1-619): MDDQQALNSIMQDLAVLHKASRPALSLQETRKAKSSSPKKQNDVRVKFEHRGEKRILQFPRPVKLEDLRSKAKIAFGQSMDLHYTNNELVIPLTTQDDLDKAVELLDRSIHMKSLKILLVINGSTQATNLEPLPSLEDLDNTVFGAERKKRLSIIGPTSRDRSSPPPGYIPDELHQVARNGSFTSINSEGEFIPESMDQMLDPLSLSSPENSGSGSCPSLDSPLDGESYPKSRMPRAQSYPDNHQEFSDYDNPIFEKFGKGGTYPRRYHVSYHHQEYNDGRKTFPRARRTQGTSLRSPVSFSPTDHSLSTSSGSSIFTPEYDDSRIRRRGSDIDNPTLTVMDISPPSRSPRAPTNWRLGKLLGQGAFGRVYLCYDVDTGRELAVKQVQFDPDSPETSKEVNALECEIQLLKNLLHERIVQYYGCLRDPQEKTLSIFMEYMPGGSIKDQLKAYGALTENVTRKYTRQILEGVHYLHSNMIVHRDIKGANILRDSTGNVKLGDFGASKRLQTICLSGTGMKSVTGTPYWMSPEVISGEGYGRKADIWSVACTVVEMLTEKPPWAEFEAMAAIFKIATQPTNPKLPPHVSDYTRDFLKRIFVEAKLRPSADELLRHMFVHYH
Structure (SMILES),test,conditions,remaining binding
c1cnn2ncc(-c3ccnc(N4CCC45COC5)n3)c2c1,binding,1 µM,58%
CNC(=O)[C@@H]1CC[C@@H](n2c(-c3ccc4cnccc4c3)nc3ccc(C(=O)NCc4cccc(C(N)=O)c4)cc32)C1,"binding, competition with immobilised ligand",1 µM,86%
Cc1c(NC(=O)c2cc(C(N)=O)nc3cc(F)ccc23)c(C(F)(F)F)nn1Cc1ccc(C(C)(C)C)cc1,"cell-free assay, competition with immobilised ligand",1 µM,100%
O=C(c1ccc(Nc2ncc(Cl)c(-c3ccc(Cl)s3)n2)cc1)N1CCC(N2CCCC2)CC1,"binding, competition with immobilised ligand",1 µM,4.9%
CC1CCCN1c1nccc(-c2cnn3ncccc23)n1 (stereo not drawn),binding,1 µM,98%
Cc1nc(N2CC[C@@H](O)C2)ncc1-c1cc(C(F)(F)F)cc2[nH]ncc12,"binding, competition with immobilised ligand",1 µM,60%
N[C@H]1CCN(c2nccc(-c3cnn4ncccc34)n2)C1,binding,1 µM,100%
COc1ncc2cc3ccccc3nc2c1C#N,"cell-free assay, competition with immobilised ligand",5 µM,91%
C[C@@H](c1ccc(-n2cnc3c(N)ncnc32)cc1)N1CCc2nn(C)c(Cc3ccccc3)c2C1=O,"binding, competition with immobilised ligand",0.1 µM,57%
O=C(Nc1cccnn1)N1CCC(=Cc2cccc(Oc3ccc(C(F)(F)F)cn3)c2)CC1,"cell-free assay, competition with immobilised ligand",1 µM,100%
O=C(c1ccc(Nc2nccc(-c3cc4ccccc4s3)n2)cc1)N1CCC(N2CCCC2)CC1,"binding, competition with immobilised ligand",1 µM,43%
FC(F)(F)Oc1cccc(-c2cnc3ccc(-c4ccncc4)nn23)c1,"cell-free assay, competition with immobilised ligand",5 µM,79%
O=C(Nc1c[nH]nc1C(=O)NC1CCNCC1)c1cc(F)cc(F)c1,"binding, competition with immobilised ligand",1 µM,94%
O=S(=O)(NC1CCC(c2cc(F)ccc2F)(S(=O)(=O)c2ccc(Cl)cc2)CC1)C(F)(F)F (stereo not drawn),"cell-free assay, competition with immobilised ligand",1 µM,98%
C[C@H]1CCN(c2nccc(-c3cnn4ncccc34)n2)C1,binding,1 µM,81%
COc1cnc(Nc2cccc(S(N)(=O)=O)c2)nc1N1CCN(c2ccccc2)C(=O)C1,"binding, competition with immobilised ligand",1 µM,74%
c1ccc(N2CCN(Cc3nc4ccccc4[nH]3)CC2)nc1,"binding, competition with immobilised ligand",1 µM,100%
CN(C)c1nccc(-c2cnc3ncccn23)n1,binding,1 µM,73%
C[C@@H]1CN(c2cc(-c3nn(C)c4ccc(OC5(C)CC5)cc34)ncn2)C[C@H](C)O1,"cell-free assay, competition with immobilised ligand",1 µM,83%
F[C@@H]1CCN(c2nccc(-c3cnn4ncccc34)n2)C1,binding,1 µM,92%
O=C(NCCCN1CCOCC1)c1ccc(Nc2nccc(-c3cc4ccccc4s3)n2)cc1,"binding, competition with immobilised ligand",1 µM,24%
